Source: PubChem (several laboratories)
A selection: hits, their analogues and other compounds. The true share with any hit is near 4%.
CHOP UPR activ: apoptotic UPR (CHOP) activation | actives 0.34% (n = 330,000) | activation, % at 10 µM | CHO-CHOP luciferase reporter, luminescence; percent of tunicamycin response over DMSO baseline;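 active means at 10 µM dose, activation of 40% or more, normalized to positive control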;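 further: 100% = tunicamycin at 10 µg/mL and 0% = DMSO alone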
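System: CHO-CHOP luciferase reporter cell line; amount: 500 cells/well; buffer or medium: F12 medium containing 10% fetal bovine serum; incubation: 6 h compound exposure at 37 °C after overnight seeding; measured by: luciferase luminescence after 10 min with Steady-Glo reagent; evaluation: % reporter activation, DMSO baseline versus tunicamycin full activation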
XBP1 UPR activ: activators of adaptive arm of unfolded protein response (XBP1) | CHO-XBP1 luciferase reporter, IRE1-XBP1 UPR activation, luminescence; percent of tunicamycin response, DMSO as zero | activation, % at 20 µM | actives 0.33% (n = 330,000);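 active means versus positive control, 20 µM dose yields 30% or more activation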;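 further: 100% = tunicamycin at 10 µg/mL and 0% = DMSO only wells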
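Signal: luciferase luminescence; Assay system: CHO-XBP1 luciferase reporter cells; Amount: one thousand reporter cells per well; Dosing: 20 µM single concentration, DMSO 1%; Benchmarks: high control tunicamycin 10 µg/mL final, low control DMSO vehicle only; Schedule: 6 h compound exposure at 37 °C, 5% CO2; Evaluation: percent activation relative to tunicamycin reference.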
ABHD5-PLIN5 inh: inhibitors of human ABHD5-perilipin-5 interaction | Q00G26+Q8WTS1 | Split G. princeps luciferase complementation, luminescence, 4 h | inhibition, % at 4 µM | actives 0.78% (n = 360,000);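 active means inhibition above the mean inhibition across every tested compound plus 3 SD, cut at about 22% in these data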;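 further: 0% = DMSO only wells and the 100% control is not disclosed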
Exocytosis inh: lytic granule exocytosis inhibition; TALL-104 LAMP-1 surface exposure, flow cytometry; cells stimulated with thapsigargin and PMA; inhibition, % at 10 µM; actives 0.66% (n = 360,000);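 active means inhibition above about 55%, limit read from the data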
Mdm2-MdmX inh: human Mdm2/MdmX binding inhibition; inhibition, % at 8 µM; AID 485346; actives 3% (n = 330,000); O15151+Q00987; SaOS-2 split-luciferase Mdm2/MdmX complementation, luminescence;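 active means inhibition of at least 50% at 8 µM in the primary screen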
Target sequence (O15151 whole entry, looked up): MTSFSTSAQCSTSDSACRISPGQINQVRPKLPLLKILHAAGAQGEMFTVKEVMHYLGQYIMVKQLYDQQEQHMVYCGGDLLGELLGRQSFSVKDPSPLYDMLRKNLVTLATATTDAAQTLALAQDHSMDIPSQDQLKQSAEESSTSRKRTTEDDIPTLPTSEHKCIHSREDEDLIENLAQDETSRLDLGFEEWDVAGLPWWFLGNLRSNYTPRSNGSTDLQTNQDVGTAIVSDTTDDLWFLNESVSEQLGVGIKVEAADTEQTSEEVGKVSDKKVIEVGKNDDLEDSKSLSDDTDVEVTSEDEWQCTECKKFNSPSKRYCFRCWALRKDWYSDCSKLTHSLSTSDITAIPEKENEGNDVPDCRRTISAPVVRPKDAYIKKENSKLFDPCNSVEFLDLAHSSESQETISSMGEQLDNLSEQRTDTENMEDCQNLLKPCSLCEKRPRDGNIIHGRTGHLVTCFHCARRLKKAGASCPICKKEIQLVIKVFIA
Target sequence (Q00987 whole entry, looked up): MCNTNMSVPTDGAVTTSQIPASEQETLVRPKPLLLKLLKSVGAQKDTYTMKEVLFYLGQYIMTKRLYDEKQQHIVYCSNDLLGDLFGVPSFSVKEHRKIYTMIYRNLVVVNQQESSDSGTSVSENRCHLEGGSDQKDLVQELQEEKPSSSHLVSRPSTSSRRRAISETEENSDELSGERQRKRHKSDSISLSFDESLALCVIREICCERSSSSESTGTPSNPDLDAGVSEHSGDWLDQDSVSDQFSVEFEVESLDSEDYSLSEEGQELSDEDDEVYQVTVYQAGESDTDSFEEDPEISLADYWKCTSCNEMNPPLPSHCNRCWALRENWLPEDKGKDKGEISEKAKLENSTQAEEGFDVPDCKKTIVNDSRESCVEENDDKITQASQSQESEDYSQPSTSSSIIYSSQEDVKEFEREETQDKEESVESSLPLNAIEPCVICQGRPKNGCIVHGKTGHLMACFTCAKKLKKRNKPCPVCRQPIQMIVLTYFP
Mdm2-MdmX conf: confirmation of human Mdm2/MdmX interaction inhibitors | AID 489028 | shares compounds with Mdm2-MdmX inh | actives 55% (n = 10,000) | inhibition, % at 8 µM | Mdm2-MdmX binding, luminescent assay; in the data active means inhibition above about 40%
FLuc counter: counter-screen for Mdm2/MdmX inhibitors: full-length luciferase. shares compounds with Mdm2-MdmX inh. SaOS-2 full-length luciferase counterscreen, luminescence. inhibition, % at 8 µM. actives 77% (n = 6,200). AID 504607;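 active means mean inhibition at 8 µM reaching about 37%, which flags the compound as non-specific, limit read from the data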;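 further: p53-null SaOS-2 cells with luciferase driven by a doxycycline-inducible promoter; compound on cells about two nights before reading with doxycycline added after day one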
Starred values were filed as active, the others as inactive; . = not tested or not shown.

SMILES	CHOP UPR activ	XBP1 UPR activ	ABHD5-PLIN5 inh	Exocytosis inh	Mdm2-MdmX inh	Mdm2-MdmX conf	others
CC(C)(C)c1ccc(CN2C3=NCCCN3c3ccccc32)cc1	3.1	0.5	11.6	21.1	68.8*	32.6	FLuc counter=61.3*
CCc1ccc(S(=O)(=O)/N=C2\C=CC(=O)c3ccccc32)cc1	13.7	17.9	.	.	37.3	.
COc1cc(OC)cc(C(=O)NNC(=O)c2ccc3ccccc3n2)c1	1.9	3.0	-4.3	10.8	54.7*	68.5*	FLuc counter=46.4*
Cc1cc2[nH]c(=O)c(=O)[nH]c2cc1S(=O)(=O)N1CCN(c2ccccc2)CC1	-1.6	0.5	1.4	-3.3	-11.3	.
CCOC(=O)C1=C(C)NC(SC)=C(C#N)C1CC(C)C (stereo not given)	-1.5	-0.8	-8.0	-0.5	54.9*	62.5*	FLuc counter=66.0*
O=C(NCc1cccnc1)c1cccc(NS(=O)(=O)c2ccc(Br)cc2)c1	-0.8	-1.5	-2.0	-2.6	38.5	.
CC(C)OCc1c(C(=O)OC/C(O)=C(\C#N)c2nc3ccccc3[nH]2)oc2ccccc12	0.2	-4.0	-1.6	2.6	56.7*	-5.0
CSc1nsc(N/N=C/c2ccc3c(c2)OCO3)c1C#N	6.7	3.8	0.3	17.0	-128.5	.
O=C(Nc1ccccc1)c1ccccc1NC(=O)C1CCCCC1	0.0	-2.6	-10.4	2.4	-33.1	.
ON=C1c2cc(OCCN3CCCCC3)ccc2-c2ccc(OCCN3CCCCC3)cc21	5.6	-6.9	4.7	53.0	96.7*	70.0*	FLuc counter=91.0*
C[C@H](NC(=O)c1nc[nH]c1C(=O)N[C@@H](CCCCN)C(=O)OC(C)(C)C)C(=O)OC(C)(C)C	1.4	-0.6	2.0	13.7	-9.3	.
COc1ccc(C(=O)N[C@H](C(=O)Nc2nc3ccccc3[nH]2)C(C)C)cc1	3.1	18.8	2.3	-1.3	18.9	.
Cn1c(OCc2cccnc2)nc2c1c(=O)n(Cc1ccc(Cl)cc1)c(=O)n2C	-0.1	-2.7	0.9	-8.2	24.5	.
Cc1nc(C(=O)Nc2ccccc2)sc1C1(C)CC(c2cccc([N+](=O)[O-])c2)=NO1 (stereo not given)	1.4	-1.4	-9.6	1.1	85.4*	63.1*	FLuc counter=49.5*
Cc1onc(-c2ccccc2Cl)c1C(=O)Nc1cccc2nsnc12	-0.8	4.0	-2.4	0.6	18.7	.
Cc1ccc(-c2cc(C(F)F)n3ncc(C(=O)Nc4c(C)nn(Cc5ccccc5Cl)c4C)c3n2)cc1	16.4	29.1	-1.5	0.7	77.5*	28.4
O=C(CCN1CCN(C(c2ccccc2)c2ccccc2)CC1)N/N=C/c1ccc(O)cc1O	-1.5	-1.1	3.9	21.8	60.4*	68.6*	FLuc counter=36.5*
CCOC(=O)c1c(NC(=O)c2c(-c3ccccc3)noc2C)sc(C)c1-c1ccccc1	0.3	-3.6	-0.5	0.5	100.1*	93.3*	FLuc counter=51.5*
COc1ccc2sc(-c3ccc(S(C)(=O)=O)cc3)c(C#CCO)c2c1	3.0	7.2	5.8	17.9	11.4	.
Cc1ccc(OCC(=O)Nc2sc3c(c2C#N)CC(C)(C)NC3(C)C)cc1	1.8	2.8	-0.7	8.2	17.3	.
Cc1ccc(S(=O)(=O)N2CCCCC2)cc1NC(=O)CCOc1ccccc1	1.3	-4.2	-0.5	1.0	12.2	.
C[C@@H]1CN([C@H](C)CO)C(=O)Cc2cc(NS(=O)(=O)c3ccc(F)cc3)ccc2O[C@H]1CN(C)Cc1ccc(C(=O)O)cc1	0.8	-3.4	-4.8	-3.7	10.1	.
CC(C)(C)c1ccc(C(=O)NC(=S)Nc2nc3c(s2)CCCC3)cc1	-1.7	-2.7	2.4	2.8	60.5*	51.1*	FLuc counter=101.5*
NC(=O)c1sc2nc3c(c(-c4cccs4)c2c1N)CCCCC3	-1.8	0.2	2.4	0.1	84.6*	87.6*	FLuc counter=53.2*
COc1ccc(-c2c([C@H]3[C@H]4C=CC[C@@H](C)[C@@H]4C(=O)N3Cc3ccccc3)ccc3ccccc23)cc1	0.4	2.3	1.7	1.7	69.4*	15.7
SMILES	CHOP UPR activ	XBP1 UPR activ	ABHD5-PLIN5 inh	Exocytosis inh	Mdm2-MdmX inh	Mdm2-MdmX conf	others
CCCCCCc1cc2cc(C(=O)Nc3ccc(OC)cc3)c(=O)oc2cc1O	4.4	-0.8	-0.8	-0.9	100.1*	34.3
CCCOc1ccc(C(=O)NNC(=S)NC(=O)c2ccco2)cc1	-1.9	-0.6	-1.9	-0.4	50.6*	39.7	FLuc counter=52.1*
Cc1cc(OCC(=O)NNC(=S)NC(=O)c2cccs2)ccc1Cl	-0.1	-3.5	0.7	-2.2	29.7	.
Nc1ncnc(N2CCc3ccccc32)c1[N+](=O)[O-]	-1.8	-2.3	-6.4	-0.7	82.1*	85.0*	FLuc counter=51.6*
CCN1/C(=C/C=C/c2oc3ccc4ccccc4c3[n+]2CC)Oc2ccc3ccccc3c21	12.8	-2.3	.	.	96.8*	98.7*	FLuc counter=28.6
Cc1cnc(C(=O)Nc2c(-c3ccccc3)[nH][nH]c2=O)cn1	.	.	-38.0	0.8	.	.
O=C(COC(=O)CNC(=O)c1ccccc1F)Nc1cccc(S(=O)(=O)N2CCCCCC2)c1	0.4	-0.2	3.1	-2.5	-14.8	.
CCN(CC)S(=O)(=O)c1cnccc1N1CCN(c2cccc(Cl)c2)CC1	0.1	0.3	11.0	-0.6	21.4	.
Cc1cc(N2CCCC2)nc2ccc(NC(=S)NCCCN3CCC(C)CC3)cc12	2.3	-0.5	7.8	30.5	100.3*	39.0	FLuc counter=48.8*
COCCNC(=O)COc1ncnc2scc(-c3ccc(F)cc3)c12	1.0	-0.8	1.0	0.0	-6.4	.
CCCCNC(=O)c1cc2c(=O)n3cccc(C)c3nc2s1	1.4	9.6	-0.4	14.1	5.8	.
CNC(=O)c1ccc(NC(=O)C2CCN(c3ncnc4sc(C)c(C)c34)CC2)cc1	-0.2	-4.5	-4.8	-1.3	62.1*	59.8*	FLuc counter=58.5*
CC12CCCCC1C(C(N)=O)C(=O)O2 (stereo not given)	.	.	6.9	-6.3	.	.
C/C(=N\Nc1nc2ccccc2nc1C)c1ccccc1O	2.1	4.5	13.1	-2.4	16.6	.
CCOC(=O)c1c(NC(=O)c2cc(-c3cccc(O)c3)on2)sc(C(C)=O)c1C	2.2	-0.8	-8.0	3.0	74.6*	0.3
Cc1ccc(/C=C/c2ccc3cccc(O)c3n2)s1	5.0	0.5	4.9	12.2	-96.8	.
COCCCNC(=O)c1cc(OC)c(OC)c(OC)c1	0.4	-3.4	-5.7	0.1	21.5	.
Cc1[nH]nc2ncc(C(=O)c3cc(F)ccc3O)cc12	-1.1	5.7	-2.0	-4.2	52.3*	35.0	FLuc counter=61.1*
CC(C)(C)CC(C)(C)NCC(O)COc1c(F)cc(Br)cc1F (stereo not given)	-2.4	4.1	11.9	-0.7	39.0	.
